The source of these data is ChEMBL document CHEMBL1125380, “Synthesis, cardiac electrophysiology, and beta-blocking activity of novel arylpiperazines with potential as class II/III antiarrhythmic agents” (J Med Chem, 1992).

Activity calls are given as the source filed them. The calls are words filed in the database; no cut-off is given here.

Assay [1] has as its target Beta-2 adrenergic receptor (Canis lupus familiaris, UniProt P54833). The format is cell membranes.
The species entered for assay [2] is Canis familiaris. In words: Concentration necessary to prolong APD at 95% repolarization by 20% from control. Format: functional, Canis lupus familiaris. An outline of the steps: (§1)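 Concentration giving a 20% prolongation of action potential duration at 95% repolarization versus control, with Vmax monitored as a class I index. Values are the log mean of n experiments with range; concentrations went up to 30 µM.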

The species named for assay [3] is Canis familiaris. In words: Number of active animals / number of tested animals in programmed electrical stimulation model (PES). The format is functional, Canis lupus familiaris. An outline of the steps: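 Conscious dogs studied by programmed electrical stimulation 3-8 days after occlusion/reperfusion infarction. Two control SVT/VF inductions were made first, with VF ended by DC countershock and SVT by burst pacing. Reinduction was tried after iv compound; an animal counted as protected if SVT/VF could not be induced.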

The species named for assay [4] is Canis familiaris. Nature of the assay: Compound was evaluated for Mean arterial pressure in dog. The format is functional, Canis lupus familiaris, Artery. Summed up: (§2)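 Pentobarbital-anesthetized mongrel dogs (n = 4) received a 10 mg/kg iv dose over 5 min. Haemodynamic parameters were recorded 15 min after dosing, as change from pre-dose.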
For assay [5], the species on record is Canis familiaris. In words: Compound was evaluated for change in Heart rate in dog. The format is functional, Canis lupus familiaris. An outline of the steps: as §2
Assay [6] is filed under the species Canis familiaris. In words: Compound was evaluated for Cardiac output in dog. The format is functional, Canis lupus familiaris. Summed up:
as §2

Assay [7] is filed under the species Canis familiaris. In words: Peak range of change in left ventricular pressure in dog. The format is functional, Canis lupus familiaris, Heart left ventricle. An outline of the steps:
as §2

The test system of assay [8] is Canis familiaris. Nature of the assay: number of effected animals / number of tested animals at 3 mg/kg in a halothane / epinephrine model. The format is functional, Canis lupus familiaris. An outline of the steps:
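Halothane-anesthetized dogs received compound as a 10-min iv infusion at 3 mg/kg. Thirty minutes later, epinephrine was infused at 1.5 µg/kg per min for 15 min. Protection meant no SVT/VF during the whole epinephrine infusion; reported as protected/tested.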

For assay [9], the species on record is Canis familiaris. Nature of the assay: Compound was evaluated for Total peripheral resistance in dog. Format: functional, Canis lupus familiaris. Summed up: as §2
The species entered for assay [10] is Canis familiaris. Nature of the assay: Concentration necessary to prolong APD at 95% repolarization by 20% from control; Not Reached at 30 uM. The following applies: Canis lupus familiaris. The format is functional. An outline of the steps: as §1

Chain of Beta-2 adrenergic receptor (P54833 whole entry): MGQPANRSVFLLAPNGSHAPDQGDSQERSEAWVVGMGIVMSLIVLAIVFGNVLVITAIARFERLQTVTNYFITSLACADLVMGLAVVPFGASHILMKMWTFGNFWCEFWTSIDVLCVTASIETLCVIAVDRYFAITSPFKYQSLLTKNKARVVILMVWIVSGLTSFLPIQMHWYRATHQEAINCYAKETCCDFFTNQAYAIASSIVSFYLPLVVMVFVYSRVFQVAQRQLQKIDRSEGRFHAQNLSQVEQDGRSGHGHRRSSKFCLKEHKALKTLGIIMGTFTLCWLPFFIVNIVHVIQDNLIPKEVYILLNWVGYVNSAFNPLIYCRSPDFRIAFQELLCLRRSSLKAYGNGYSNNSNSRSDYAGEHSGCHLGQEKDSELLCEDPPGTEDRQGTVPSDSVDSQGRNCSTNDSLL

Take `Cc1ccc(N2CCNCC2)cc1`: the half-inhibitory concentration (IC50) (as a rule, the concentration that inhibits the measured activity by half) in assay [1] is over 100 µM.

Consider `O=C(NCC1CN(c2ccccc2)CCN1)c1ccc(-n2ccnc2)cc1` (configuration not stated), for which the “C20 APD95” value in the assay filed under Canis familiaris [2] is 0.9 µM. Besides, inhibition in [1] was half-maximal at 4.3 µM (IC50).

As to `CS(=O)(=O)Nc1ccc(C(=O)NCC2CN(c3ccccc3)CCN2)cc1` (configuration not stated), the No. active in the assay filed under Canis familiaris [3] was determined as 6. In the assay listed under Canis familiaris [4], this molecule showed an MAP of 5. Moreover, the HR in the assay filed under Canis familiaris [5] stood at 38. The “C20 APD95” value in the assay filed under Canis familiaris [2] was determined as 0.8 µM. This molecule showed a Cardiac output in the assay listed under Canis familiaris [6] of -14. Also, the LV in the assay listed under Canis familiaris [7] was found to be 3. In the assay with Canis familiaris [8], this molecule gave a No. effective of 5. In assay [1], this molecule came in with an IC50 of 3.4 µM. The TPR in the assay listed under Canis familiaris [9] was determined as 22.

As for `CS(=O)(=O)Nc1ccc(OCC2CN(c3ccccc3)CCN2)cc1` (configuration not stated), the “C20 APD95” value in the assay listed under Canis familiaris [2] was found to be 1 µM. In assay [1], this molecule registered an IC50 of 4.5 µM.

Take `CS(=O)(=O)Nc1ccc(NCC2CN(c3ccccc3)CCN2)cc1` (configuration not stated): in the assay filed under Canis familiaris [2], the “C20 APD95” value was 2 µM. For the same molecule, the IC50 in assay [1] amounted to 1 µM.

On to `CS(=O)(=O)Nc1ccc(NCC2CNCCN2c2ccccc2)cc1` (configuration not stated), for which, in the assay filed under Canis familiaris [2], the “C20 APD95” value worked out at 9.2 µM. In addition, the IC50 in [1] came to 42 µM.

Take `CC(C)NCC(O)c1ccc(NS(C)(=O)=O)cc1` (configuration not stated) [SOTALOL]: in the assay listed under Canis familiaris [3], the No. active turned out to be 7. This molecule also displayed an MAP in the assay filed under Canis familiaris [4] of -26. The molecule further showed an HR in the assay filed under Canis familiaris [5] of -39. For the same molecule, the “C20 APD95” value in the assay filed under Canis familiaris [2] came out at 18 µM. Moreover, the Cardiac output in the assay filed under Canis familiaris [6] is on record as -44. Moreover, in the assay listed under Canis familiaris [7], the LV is -33. In the assay on Canis familiaris [8], this molecule yielded a No. effective of 6. The molecule further displayed a TPR in the assay filed under Canis familiaris [9] of 41.

Take `CS(=O)(=O)Nc1ccc(CNCC2CN(c3ccccc3)CCN2)cc1` (configuration not stated): in the assay filed under Canis familiaris [2], the “C20 APD95” value turned out to be 0.4 µM. In assay [1], this molecule displayed an IC50 of 4.6 µM.

In [1], `COc1ccccc1N1CCNCC1` gave an IC50 of 34 µM.

As for `COc1cccc(N2CCNCC2)c1`, in assay [1], the midpoint of inhibition, the IC50, lay at 29 µM.

Consider `CS(=O)(=O)Nc1ccc(C(=O)NCC2CNCCN2c2ccccc2)cc1` (configuration not stated), for which, in the assay filed under Canis familiaris [2], the “C20 APD95” value was found to be 3.2 µM. In assay [1], this molecule showed a concentration for half-maximal inhibition (IC50) of 31 µM.

On to `Clc1ccccc1N1CCNCC1`, for which the IC50 in [1] is 16 µM.

On to `COc1ccc(N2CCNCC2)cc1`, for which the concentration for half-maximal inhibition (IC50) in assay [1] is over 100 µM.

For the molecule `O=C(NCC1CN(c2ccccc2)CCN1)c1ccccc1` (configuration not stated), in the assay listed under Canis familiaris [10], the “C20 APD95” value is “inactive”. In assay [1], this molecule registered an IC50 of 6.2 µM.

Molecule `Cc1cccc(N2CCNCC2)c1` came in with a 50% inhibitory concentration (IC50) in [1] of 40 µM.

Take `CN(c1ccc(C(=O)NCC2CN(c3ccccc3)CCN2)cc1)S(C)(=O)=O` (configuration not stated): the “C20 APD95” value in the assay listed under Canis familiaris [10] was “inactive”. In addition, the IC50 in assay [1] was 4.3 µM.

`COc1ccccc1N1CCNC(CNC(=O)c2ccc(NS(C)(=O)=O)cc2)C1` (configuration not stated): in the assay listed under Canis familiaris [2], the “C20 APD95” value was found to be 18 µM. Besides, in [1], half-maximal inhibition (IC50) was put at 0.63 µM.

The molecule `Cc1ccccc1N1CCNCC1` returned an IC50 in assay [1] of 29 µM.

Regarding `Clc1ccc(N2CCNCC2)cc1`, in [1], the IC50 was determined as 70 µM.

For `c1ccc(N2CCNCC2)cc1` [PHENYLPIPERAZINE], the IC50 in assay [1] is over 100 µM.

Molecule `CC(=O)c1ccc(N2CCNCC2)cc1` returned an IC50 in [1] of over 100 µM.

In the case of `Clc1cccc(N2CCNCC2)c1` [CHLOROPHENYLPIPERAZINE], half-maximal inhibition in assay [1] (IC50) required 18 µM.

Take `CS(=O)(=O)Nc1ccc(NC(=O)C2CN(c3ccccc3)CCN2)cc1` (configuration not stated): the “C20 APD95” value in the assay filed under Canis familiaris [2] amounted to 21 µM. In assay [1], this molecule came in with an IC50 of over 100 µM.

For the molecule `COc1cccc(N2CCNC(CNC(=O)c3ccc(NS(C)(=O)=O)cc3)C2)c1` (configuration not stated), the “C20 APD95” value in the assay filed under Canis familiaris [2] came to 2.5 µM. 3.5 µM corresponded to half-maximal inhibition in [1] (IC50).

In the case of `CS(=O)(=O)Nc1ccc(C(=O)NCC2CN(c3cccc(Cl)c3)CCN2)cc1` (configuration not stated), in the assay filed under Canis familiaris [2], the “C20 APD95” value turned out to be 0.8 µM. The molecule further came in with an IC50 in assay [1] of 3.8 µM.
